Ecoli tolC: growth inhibitors of E. coli BW25113 tolC mutant; 65,000 tested, 2.2% active; growth inhibition, % at 10 µM (by protocol); AID 573; OD615;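 active = growth inhibition at or above a cutoff equal to the mean over every tested compound plus 3 SD, cut at about 60% in these data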;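 note: growth measured after 20 h incubation at 37 °C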
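System: E. coli ΔtolC::kan strain BW25113; Buffer or medium: LB broth supplemented with 50 µg/mL kanamycin; Compound: 10 µM final, single dose; Incubation: bacterial growth with compound for 20 h at 37 °C; Signal: A615 absorbance measurement; Evaluation: growth inhibition in percent.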
E coli WT exp: E. coli BW25113 growth inhibition, expanded screen. AID 710. OD600 absorbance. 98,000 tested, 0.15% active. growth inhibition, % at 100 µM;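 active = growth inhibition above about 50% at one test dose, limit read from the data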;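 note: growth measured after 20 h incubation at 37 °C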
PostGolgi ctrl: growth of the yeast control strain, post-Golgi counter-screen | efflux-deficient yeast background strain, growth absorbance A615, 16 h | inhibition, % at 10 µM | 98,000 tested, 5% active | AID 738
Her2 expr inh: Her2 kinase expression inhibition | P04626 | SKBR-3 HER2 protein level, AlphaScreen, 18-24 h; hits give low values | HER2 level % of control, % at 10 µM | 65,000 tested, 0.69% active | AID 645;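 active = HER2 level under 5% of the carrier-only control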;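 note: 100% = DMSO carrier and 0% = 500 nM PU-H71 HSP90 inhibitor; lower value means stronger loss of Her2 protein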
PostGolgi yeast: growth inhibition of a yeast mutant, post-Golgi transport screen | post-Golgi transport phenotypic cell assay | inhibition, % at 10 µM | 98,000 tested, 0.9% active;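 note: yeast cells grown in 1536-well plates; yeast grown about 18 h at 30C before absorbance read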
The depositor's hits bear a star. Only some compounds are listed: those with a hit (about 6.6% of all), similar ones and a draw of the others. Cut-off read from the data, not from the text of the source, unless noted: active = inhibition above about 30%; inactive = the rest.

Screening Clc1cccc(-c2nnc(SCc3nc4ccccc4[nH]3)n2Cc2ccco2)c1 returned Ecoli tolC 50.0, E coli WT exp 3.0, PostGolgi ctrl -1.7, Her2 expr inh 75.6 and PostGolgi yeast -6.3.
For Cc1ccc(-c2nnc(N3CCN(C(=O)COc4ccccc4)CC3)c3ccccc23)cc1 the results were E coli WT exp -7.0, PostGolgi ctrl 49.6* and PostGolgi yeast -1.4.
O=C(C1CCCN(c2ncccn2)C1)N1CCc2ccccc21 (configuration not stated) was read as Ecoli tolC 3.3, E coli WT exp -1.0, PostGolgi ctrl 3.4, Her2 expr inh 80.8 and PostGolgi yeast 4.1.
O=C(Cc1cccs1)Nc1nc2ccccc2s1 was read as Ecoli tolC -7.4, E coli WT exp 0.0, PostGolgi ctrl 30.3*, Her2 expr inh 83.6 and PostGolgi yeast -2.8.
`COc1ccc(N2CCN(C(c3cccs3)C(C)NS(=O)(=O)c3ccccc3)CC2)cc1` (configuration not stated) gave Ecoli tolC 40.2, E coli WT exp -15.0, PostGolgi ctrl 39.0*, Her2 expr inh 77.2 and PostGolgi yeast 3.3.
COc1ccc(OC)c(C(=O)COC(=O)c2cc(C)oc2C)c1 was read as Ecoli tolC 61.0*, E coli WT exp -4.0, PostGolgi ctrl 12.1, Her2 expr inh 68.1 and PostGolgi yeast -9.9.
Screening Cc1ccc(/C=C/C2=Cc3c(sc(NC(=O)CSc4n[nH]c(N)n4)c3C#N)C(C)(C)C2)o1 returned Ecoli tolC 2.4, E coli WT exp -12.0, PostGolgi ctrl -3.0, Her2 expr inh -1.5* and PostGolgi yeast -2.7.
Clc1cccc(-c2nnc(-c3ccccc3)o2)c1 was read as Ecoli tolC 13.0, E coli WT exp -1.0, PostGolgi ctrl -7.5, Her2 expr inh -8.2* and PostGolgi yeast 0.8.
Cc1cccc(N2CCN(C(=O)Cc3c(C(=O)O)[nH]c4ccc(Cl)cc34)CC2)c1C was read as Ecoli tolC 87.0*, E coli WT exp 0.0, PostGolgi ctrl 4.1, Her2 expr inh 105.2 and PostGolgi yeast 4.7.
Screening CC1(C)N=C(SCC(=O)Nc2ccccc2)C(c2ccc(Cl)cc2)=N1 returned E coli WT exp -3.0, PostGolgi ctrl 9.1 and PostGolgi yeast -3.0.
For CCC(CC)C(=O)N1c2ccc(F)cc2CCC1C (configuration not stated) the results were Ecoli tolC 11.6, E coli WT exp 7.0, PostGolgi ctrl -9.9, Her2 expr inh 72.1 and PostGolgi yeast -4.8.
Screening COc1ccc2oc(=O)c(C(=O)N3CCN(C45CC6CC(CC(C6)C4)C5)CC3)cc2c1 returned Ecoli tolC -0.6 and Her2 expr inh 81.7.
COc1cc(-c2nnc(COC(=O)c3c4c(nc5ccccc35)CCCC4)o2)cc(OC)c1OC was read as E coli WT exp -28.0, PostGolgi ctrl 23.0 and PostGolgi yeast -1.8.
CCN1/C(=C/C(=O)c2ccco2)Sc2ccccc21 was read as Ecoli tolC 19.1, E coli WT exp 8.0, PostGolgi ctrl -1.9, Her2 expr inh -0.5* and PostGolgi yeast 17.6.
Screening c1ccc(-n2c(Sc3cnccn3)nnc2-c2cccs2)cc1 returned Ecoli tolC 1.9, E coli WT exp -1.0, PostGolgi ctrl 7.1, Her2 expr inh 96.4 and PostGolgi yeast -5.1.
O=C(c1ccc(COc2ccc(Cl)cc2)o1)N1CCN(Cc2ccc3c(c2)OCO3)CC1 was read as Ecoli tolC 95.7*, E coli WT exp -19.0, PostGolgi ctrl 52.3* and Her2 expr inh 107.1.
For CCOC(=O)c1ccc(NC(=O)CC2COc3ccccc3O2)cc1 (configuration not stated) the results were Ecoli tolC 43.2, E coli WT exp -6.0, PostGolgi ctrl 31.9*, Her2 expr inh 89.2 and PostGolgi yeast 3.9.
For COc1ccc(S(=O)(=O)N(CCCN2CCOCC2)Cc2cccc3ccccc23)cc1 the results were E coli WT exp -11.0, PostGolgi ctrl 1.8 and PostGolgi yeast 5.6.
O=C(N/N=C/C1CCCCC1)c1cc(Cl)ccc1O was read as E coli WT exp 50.0*, PostGolgi ctrl -0.5 and PostGolgi yeast -8.5.
For O=C(CC1(O)C(=O)Nc2ccccc21)c1cccnc1 (configuration not stated) the results were Ecoli tolC -6.6, E coli WT exp 2.0, PostGolgi ctrl -2.4, Her2 expr inh 115.5 and PostGolgi yeast 10.8.
CC(C)CCn1nnnc1C(c1ccc(F)cc1)N1CCC(C(N)=O)CC1 (configuration not stated) was read as Ecoli tolC -10.3, E coli WT exp -7.0, PostGolgi ctrl 1.7, Her2 expr inh 90.6 and PostGolgi yeast 2.4.
Screening C=CCOc1nc2c(c(=O)n(Cc3ccc(Cl)cc3)c(=O)n2C)n1C returned Ecoli tolC 10.1, E coli WT exp -1.0, PostGolgi ctrl 3.0, Her2 expr inh 120.7 and PostGolgi yeast -9.7.
`CCC(C)NC(=O)c1c(N)n(/N=C/c2cccnc2)c2nc3ccccc3nc12` (configuration not stated) gave Ecoli tolC -0.3, E coli WT exp -19.0, PostGolgi ctrl 15.8, Her2 expr inh 52.8 and PostGolgi yeast 0.5.
`Cc1cc2c(n1-c1ccc(Cl)cc1)CC(C)(C)CC2=O` gave E coli WT exp 3.0, PostGolgi ctrl 36.0* and PostGolgi yeast 3.9.
Brc1ccc(-c2cn3c(n2)CCc2ccc4cccnc4c2-3)cc1 was read as E coli WT exp -4.0, PostGolgi ctrl 59.1* and PostGolgi yeast 51.6*.
N#CC(C(=O)OC1CCCCC1)c1nc2ccccc2nc1N1CCOCC1 (configuration not stated) was read as Ecoli tolC 19.2, E coli WT exp -5.0, PostGolgi ctrl 40.4*, Her2 expr inh 129.7 and PostGolgi yeast -0.3.
`CCN(CC)C(=O)c1sc(NC(=O)C(Sc2ccccc2)c2ccccc2)c(C(=O)OC(C)C)c1C` (configuration not stated) gave E coli WT exp -18.0, PostGolgi ctrl 8.1 and PostGolgi yeast -5.7.
`Cc1occc1-c1nnc(SCC(=O)c2c(N)n(Cc3ccccc3)c(=O)n(C)c2=O)n1C` gave Ecoli tolC -10.2, E coli WT exp 5.0, PostGolgi ctrl -1.4, Her2 expr inh 86.9 and PostGolgi yeast -0.3.
COC1(c2cc(-c3ccccc3)nc(N)n2)CCCCC1 was read as Ecoli tolC 42.2, E coli WT exp 5.0, PostGolgi ctrl 14.7, Her2 expr inh 99.9 and PostGolgi yeast 4.7.
`COc1ccc(NC(=O)C2CCN(S(=O)(=O)c3cccnc3)CC2)cc1Cl` gave Ecoli tolC -5.9 and Her2 expr inh 101.8.
CCOC(=O)/C=C(\C)Nc1cc(C)nn1-c1ccccc1 was read as Ecoli tolC 3.1, E coli WT exp 2.0, PostGolgi ctrl -1.4, Her2 expr inh 76.5 and PostGolgi yeast -0.2.
For Cc1cc(C)n(S(=O)(=O)Cc2ccccc2)n1 the results were Ecoli tolC 9.8, E coli WT exp 3.0, PostGolgi ctrl 0.9, Her2 expr inh 103.4 and PostGolgi yeast -0.5.
Screening Cc1noc(C)c1S(=O)(=O)Nc1ccc(C(=O)N2CCN(c3cccc(Cl)c3)CC2)cc1 returned E coli WT exp 0.0, PostGolgi ctrl 11.9 and PostGolgi yeast 18.4.
`c1ccc(-c2nc3nonc3nc2-c2ccccc2)cc1` gave Ecoli tolC 48.1, E coli WT exp -13.0, PostGolgi ctrl 31.3*, Her2 expr inh 82.5 and PostGolgi yeast 15.9.
Screening Cc1ccc(N2CCN(S(=O)(=O)N3CCCCCC3)CC2)cc1Cl returned E coli WT exp -3.0, PostGolgi ctrl -0.4 and PostGolgi yeast 31.1*.
